For orientation: logP means a log measure of how a compound divides between an organic and an aqueous phase. Low values mean lower lipophilicity, high ones higher lipophilicity. By pKa is commonly meant the negative logarithm of the acid dissociation constant. The low end stands for a group that gives up its proton readily, the high end for a group that holds its proton tightly. What is called half-life is how long it takes for the measured level to halve. A higher half-life goes with slow loss.

The structures appear in SMILES notation.

Data set [1] is described as follows: Partition coefficient, logP of compound. It counts as physicochemical. The note with it: octanol/water.
The nature of data set [2]: Stability in mouse serum incubated up to 6 hrs by HPLC analysis. It counts as ADME, cell-free.
Data set [3] in a line: Drug uptake in human SK-N-SH cells assessed as [125I]-2'-deoxy-5-iodo-uridine level at 38 kBq/mL after 1 hr by gamma counting method. It counts as ADME, cell-based. In outline:
(§1)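 SK-N-SH cells were exposed to 125I compound at an extracellular 38 kBq/mL for 1 h or continuously for 24 h. Cell-associated 125I was gamma-counted per cell.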

A short description of data set [4]: Drug uptake in human SK-N-SH cells assessed as [125I]-2'-deoxy-5-iodo-uridine level at 38 kBq/mL after 24 hrs by gamma counting method. It counts as ADME, cell-based. In outline: as §1
Data set [5] can be described thus: Dissociation constant, pKa of compound. It counts as physicochemical.
Data set [6] can be described thus: Drug uptake in human SK-N-SH cells assessed as level of 125I-incorporation into DNA incubated 1 hr followed by compound washout with non-radioactive medium/PBS and measured after 23 hrs by gamma counting method relative to control. It counts as ADME, cell-based. In outline:
(§2)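 SK-N-SH cells exposed to the 125I-labelled guanidine for 1 h, then washed with nonradioactive medium and PBS. Cells were either processed at once (1 h) or given fresh nonradioactive medium and returned to the incubator for 23 h (24 h). Subcellular fractions (cytoplasm, DNA) were counted by γ-counter. Values are mean and SD, n ≥ 3.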

Data set [7] can be described thus: Drug uptake in human SK-N-SH cells assessed as level of 125I-incorporation into DNA after 1 hr and followed by compound washout with non-radioactive medium/PBS and measured immediately by gamma counting method relative to control. It counts as ADME, cell-based. In outline:
as §2

Data set [8] concerns the target T1, Sodium-dependent noradrenaline transporter (Homo sapiens, UniProt P23975). Description: Substrate activity at NET in human SK-N-SH cells assessed as drug uptake per cell at 37 kBq/ml incubated for 1 hr in presence of nonradioactive MIBG at 4 degC by filtration based gamma counting method. It counts as ADME.
Data set [9] can be described thus: Stability in mouse serum incubated up to 24 hrs by HPLC analysis. It counts as ADME, cell-free.
The target of data set [10] is T1, Sodium-dependent noradrenaline transporter. The experiment in a line: Substrate activity at NET in human SK-N-SH cells assessed as drug uptake per cell at 37 kBq/ml incubated for 1 hr in presence of nonradioactive MIBG at 37 degC by filtration based gamma counting method. It counts as ADME.
The nature of data set [11]: Drug uptake in human SK-N-SH cells using 125I labelled compound by gamma counting method. It counts as ADME, cell-based.
Data set [12] is described as follows: Half life in human serum incubated up to 24 hrs by HPLC analysis. It counts as ADME, cell-free.
Data set [13] in a line: Drug uptake in cytoplasm of human SK-N-SH cells at 39.3 +/- 0.3 kBq/mL after 24 hrs by gamma counting method relative to control. It counts as ADME, subcellular. In outline: (§3)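 SK-N-SH cells were exposed 1 h to 125I compound (≈39–40 kBq/mL), then washed with nonradioactive medium and PBS. Cells were processed immediately (1 h) or re-incubated in fresh medium for 23 h (24 h). Cytoplasmic, nuclear and DNA fractions were gamma-counted.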

The test system of data set [14] is SK-N-SH. Description: Anticlonogenic activity against human SK-N-SH cells assessed as number of colonies at 39.3+/- 0.3 kBq/mL after 1 hr by crystal violet staining based assay. It counts as functional. In outline:
(§4)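 SK-N-SH cells exposed for 1 h to 125I-MIBG (39.3 ± 0.3 kBq/mL extracellular) or IDG (40 ± 0.5 kBq/mL). For the 1 h group, cells were washed with nonradioactive medium and PBS, harvested with trypsin and replated for the clonogenic assay. For the 24 h group, cells were washed, given fresh nonradioactive medium and incubated a further 23 h before plating. Colonies were counted.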

Data set [15] can be described thus: Drug level in tumor of NCR nu/nu mouse xenografted with human BE(2)-C cells at 0.83 +/- 0.09 MBq administered intratumorally after 24 hrs by gamma counting analysis. It counts as ADME, tissue-based, Neoplasm. The settings on record: in vivo, other. In outline:
(§5)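 Athymic Ncr nu/nu female and male mice bearing subcutaneous BE(2)-C xenografts received intratumor injections of the 125I agent. Tissues, tumor and blood were collected at 24 h and counted for radioactivity, expressed as %ID/g. Tumor-to-blood ratios were derived.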
For orientation: A xenograft is tissue or cells of one species grown in another, often human tumour cells in immunodeficient mice.

A short description of data set [16]: Drug uptake in cytoplasm of human SK-N-SH cells at 39.3 +/- 0.3 kBq/mL after 1 hr and followed by compound washout with non-radioactive medium/PBS and measured immediately by gamma counting method relative to control. It counts as ADME, subcellular. In outline: as §3
The nature of data set [17]: Drug level in adrenal gland of NCR nu/nu mouse xenografted with human BE(2)-C cells at 0.44 +/- 0.1 MBq administered intratumorally after 24 hrs by gamma counting method. It counts as ADME, tissue-based. The note with it: in vivo, other. In outline:
as §5

A short description of data set [18]: Drug level in tumor of NCR nu/nu mouse xenografted with human BE(2)-C cells at 0.44 +/- 0.1 MBq administered intratumorally after 24 hrs by gamma counting method. It counts as ADME, tissue-based, Neoplasm. The settings on record: in vivo, other. In outline:
as §5

Data set [19] in a line: Ratio of tumor to blood concentration in NCR nu/nu mouse xenografted with human BE(2)-C cells at 0.44 +/- 0.1 MBq administered intratumorally after 24 hrs by gamma counting method. It counts as ADME, tissue-based. The settings on record: tumour, other. In outline: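 Athymic Ncr nu/nu female and male mice bearing subcutaneous BE(2)-C xenografts were given a single intratumoral injection of the 125I-labelled agent. Tumor and tissues were collected at 24 h, 125I was γ-counted, and uptake was expressed as %ID/g. The tumor-to-blood ratio was derived from the %ID/g values.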

Data set [20] is described as follows: Drug recovery in mouse N1E-115 cells assessed as [125I]-2'-deoxy-5-iodo-uridine level in nucleus after 24 hrs by gamma counting method relative to control. It counts as ADME, cell-based. The settings on record: n1e-115, 24 h, in the assay text read “in DNA” for “in nucleus”. In outline:
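N1E-115 murine neuroblastoma cells were incubated 24 h with 125I agent. Subcellular fractions (cytoplasm, nucleus, DNA pellet) were gamma-counted as percentage of recovered 125I.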

Data set [21] deals with SK-N-SH. Description: Anticlonogenic activity against human SK-N-SH cells assessed as number of colonies at 39.3+/- 0.3 kBq/mL after 24 hr by crystal violet staining based assay. It counts as functional. In outline:
as §4

The nature of data set [22]: Stability in human serum assessed as intact compound level after 5 mins by HPLC analysis. It counts as ADME, cell-free. The settings on record: read-out: Stability. In outline: (§6)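 Radioiodinated guanidines were incubated in mouse, human or pig serum and analyzed by radio-HPLC on a C18 column at 0.8 mL/min. The gradient was 0–95% CH3CN over 50 min, then 95% for 20 min. Intact compound was fitted to monoexponential degradation to give half-life. Values are average ± std err.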

Data set [23] can be described thus: Stability in human SK-N-SH cells assessed as parent compound level after 24 hrs by HPLC analysis. It counts as ADME, cell-based. The settings on record: read-out: Stability. In outline:
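The compound was incubated 24 h in cell culture medium without cells or with SK-N-SH cells. Intact compound and 125IUdR catabolite were quantified by radio-HPLC on a C18 column at 0.8 mL/min, with a 0–95% CH3CN gradient over 50 min and 95% for 20 min.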

Data set [24] can be described thus: Stability in human serum assessed as intact compound level after 60 mins by HPLC analysis. It counts as ADME, cell-free. The note with it: read-out: Stability. In outline:
as §6

T1 sequence (P23975 whole entry): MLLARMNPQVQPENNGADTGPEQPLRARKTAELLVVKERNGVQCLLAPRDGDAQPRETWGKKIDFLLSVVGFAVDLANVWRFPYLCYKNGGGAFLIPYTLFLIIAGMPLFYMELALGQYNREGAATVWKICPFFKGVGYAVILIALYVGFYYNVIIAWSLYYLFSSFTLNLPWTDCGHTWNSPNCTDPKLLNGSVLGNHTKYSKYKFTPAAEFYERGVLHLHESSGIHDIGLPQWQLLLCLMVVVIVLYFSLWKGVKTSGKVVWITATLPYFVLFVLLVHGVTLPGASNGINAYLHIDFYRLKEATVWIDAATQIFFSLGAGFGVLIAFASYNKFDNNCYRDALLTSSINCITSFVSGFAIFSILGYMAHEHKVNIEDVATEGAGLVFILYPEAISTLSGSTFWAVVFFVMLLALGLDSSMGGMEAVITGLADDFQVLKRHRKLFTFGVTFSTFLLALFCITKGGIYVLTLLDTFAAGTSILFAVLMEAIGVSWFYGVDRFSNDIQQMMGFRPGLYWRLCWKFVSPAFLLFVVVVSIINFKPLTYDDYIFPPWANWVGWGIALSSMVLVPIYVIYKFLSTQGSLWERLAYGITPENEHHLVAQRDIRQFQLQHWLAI

As for `N=C(N)NC[C@H]1O[C@@H](n2cc([125I])c(=O)[nH]c2=O)C[C@@H]1O`, in data set [1], the logP was -1.3. Besides, the Stability entry in [2] is “Unstable”. Also, the results for the Drug uptake in data set [3] and in data set [4] were 0.00001 mBq and 0.00054 mBq, respectively. This molecule came in with a pKa in [5] of 11.5.

Turning to `CC(C)(C)c1cc(C(C)(C)C)c2c(c1F)COP(=O)(OC[C@H]1O[C@@H](n3cc([125I])c(=O)[nH]c3=O)C[C@@H]1OC(=O)CCCCCNC(=N)N)O2` (some centres undefined), the lipophilicity (logP) in [1] amounted to 4.58. The Drug uptake in data set [6] was 42%; in data set [7] it was 14%; in data set [8], 0.05 mBq; in data set [10], 1.85 mBq; in data set [11], “Dose-dependent effect and Tde”. Besides, in data set [9], the Stability result is reported as “Unstable”. This molecule gave a half-life in [12] of 900 min. The pKa in data set [5] came out at 12.1.

Molecule `N=C(N)NCc1ccc(C(=O)OC[C@H]2O[C@@H](n3cc([125I])c(=O)[nH]c3=O)C[C@@H]2O)cc1` returned a logP in [1] of 0.26. Further, the Stability result in data set [9] was “Unstable”. For the same molecule, the Drug uptake entry in [11] is “Dose-dependent effect and Tde”. Further, the half-life in data set [12] was 45.6 min. In data set [5], this molecule showed a pKa of 11.9.

In turn, `N=C(N)NCc1cccc(I)c1` [IOBENGUANE] yielded a logP in data set [1] of 1.63. In data set [5], this molecule displayed a pKa of 11.8.

Turning to `N=C(N)NCc1cccc([125I])c1`, the Drug uptake in data set [13] turned out to be 74%; in data set [15], 1.85 % ID/g; in data set [16] it was 87%; in data set [17], 4.64 % ID/g; in data set [18], 1.85 % ID/g. Moreover, the Activity came to 229 with SK-N-SH [14] and 250 in the data set with SK-N-SH [21]. Further, the Ratio in data set [19] worked out at 19. Also, the Drug recovery in data set [20] stood at 0%.

For `N=C(N)NCCCCCC(=O)OC[C@H]1O[C@@H](n2cc([125I])c(=O)[nH]c2=O)C[C@@H]1O`, in data set [1], the logP is -0.2. Besides, the remaining at 5 min in data set [22] came to 77%. In addition, the remaining at 24 h in data set [23] is 30%. In addition, the Stability result in data set [9] was “Unstable”. Further, the Drug uptake result in data set [11] was “Dose-dependent effect and Tde”. In addition, in data set [24], the remaining at 1 h worked out at 47%. The same molecule gave a half-life in [12] of 53.4 min. The pKa in [5] came to 12.2. Besides, in data set [20], the Drug recovery was more than 99%.

In data set [1], `N=C(N)NCCC(=O)OC[C@H]1O[C@@H](n2cc([125I])c(=O)[nH]c2=O)C[C@@H]1O` had a logP of -1.48. For the same molecule, in [9], the Stability entry is “Unstable”. Besides, the Drug uptake entry in data set [11] is “Dose-dependent effect and Tde”. The molecule also gave a half-life in [12] of 23.4 min. This molecule also showed a pKa in data set [5] of 11.9.

Values taken from ChEMBL document CHEMBL4402514, “Norepinephrine-Transporter-Targeted and DNA-Co-Targeted Theranostic Guanidines” (J Med Chem, 2020).
